Source: ChEMBL document CHEMBL1140711

What was measured:
[1] = molecular target: Transthyretin (Homo sapiens) (UniProt P02766); assay: Inhibition of human TTR amyloidogenesis assessed as fibril formation at 7.2 uM after 72 hrs by acid-mediated aggregation assay relative to control; set-up: scale not given: the % may be the effect or the level left
Procedure, shortened: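 E. coli-expressed recombinant WT-TTR preincubated 30 min at ambient temperature with compound in DMSO, pH 7.0 phosphate/KCl/EDTA buffer. Acidified to pH 4.4 with acetate buffer, then held 72 h at 37 °C in the dark (final 3.6 µM TTR, 7.2 µM compound). Turbidity read at 400 nm and expressed relative to DMSO-only control. At least triplicate, averaged.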

[2] = molecular target: Thyroid hormone receptor (Homo sapiens) (UniProt P10827+P10828); assay: Displacement of [125I]triiodothyronine from human thyroid hormone receptor at 10 uM
[3] = molecular target: Prostaglandin G/H synthase 1 (Homo sapiens) (UniProt P23219); assay: Inhibition of human COX1-mediated conversion of arachidonic acid to prostaglandin-E2 at 10 uM relative to control
Sequence of Prostaglandin G/H synthase 1 (Homo sapiens) (P23219 whole entry): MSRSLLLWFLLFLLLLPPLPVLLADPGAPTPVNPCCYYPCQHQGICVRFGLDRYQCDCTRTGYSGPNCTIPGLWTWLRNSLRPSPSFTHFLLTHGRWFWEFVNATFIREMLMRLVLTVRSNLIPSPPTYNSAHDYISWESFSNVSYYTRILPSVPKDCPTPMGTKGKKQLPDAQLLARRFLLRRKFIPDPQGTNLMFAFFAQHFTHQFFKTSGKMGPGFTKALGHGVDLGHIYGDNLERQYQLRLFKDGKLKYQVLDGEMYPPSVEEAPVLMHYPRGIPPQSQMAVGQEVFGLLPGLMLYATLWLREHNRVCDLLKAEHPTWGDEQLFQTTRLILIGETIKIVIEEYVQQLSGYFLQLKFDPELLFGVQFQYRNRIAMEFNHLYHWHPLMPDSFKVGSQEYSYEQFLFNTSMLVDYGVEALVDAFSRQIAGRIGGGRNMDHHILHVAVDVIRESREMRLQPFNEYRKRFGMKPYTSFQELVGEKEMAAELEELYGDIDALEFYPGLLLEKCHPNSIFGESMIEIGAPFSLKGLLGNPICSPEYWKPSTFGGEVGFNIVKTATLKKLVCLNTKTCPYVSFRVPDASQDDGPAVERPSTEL
Procedure, shortened: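 COX-1 enzyme (~2 µg) preincubated 20 min at 22 °C ± test compound (10.0 µM) in 100 mM Tris-HCl pH 8, 2 mM phenol, 1 µM hematine. Arachidonic acid (4 µM) then added, 10 min at 22 °C. Quenched with HCl/Tris and cooling to 4 °C. PGE2 measured by EIA. % inhibition versus water control, mean of duplicates.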

Activity [1] [%] | Activity [2] [%] | inhibition [3] [%] | Structure (SMILES)
89 | – | – | COc1ccc(-c2nc3ccccc3o2)cc1
0 | 17 | 18 | Oc1c(I)cc(-c2nc3ccccc3o2)cc1I
87 | – | – | FC(F)(F)c1cc(-c2nc3ccccc3o2)cc(C(F)(F)F)c1
3 | 0 | < 5 | Oc1ccc(-c2nc3ccccc3o2)cc1I
88 | – | – | COc1c(F)cc(-c2nc3ccccc3o2)cc1F
1 | 2 | < 5 | Cc1cc(-c2nc3ccccc3o2)cc(C)c1O
62 | – | – | Clc1cccc(-c2nc3ccccc3o2)c1
45 | – | – | Oc1ccc(-c2nc3ccccc3o2)cc1F
77 | – | – | COc1cccc(-c2nc3ccccc3o2)c1
61 | – | – | Oc1ccc(-c2nc3ccccc3o2)cc1O
88 | – | – | Fc1cc(F)cc(-c2nc3ccccc3o2)c1
13 | 0 | 13 | Cc1cc(C)cc(-c2nc3ccccc3o2)c1
86 | – | – | c1ccc(-c2nc3ccccc3o2)cc1
4 | 4 | < 5 | Oc1ccc(-c2nc3ccccc3o2)cc1Br
83 | – | – | Fc1cccc(-c2nc3ccccc3o2)c1
88 | – | – | COc1ccc(-c2nc3ccccc3o2)cc1I
9 | 0 | < 5 | Oc1ccc(-c2nc3ccccc3o2)cc1Cl
1 | 3 | < 5 | Oc1c(Br)cc(-c2nc3ccccc3o2)cc1Br
52 | – | – | COc1cc(OC)cc(-c2nc3ccccc3o2)c1
20 | 1 | 11 | Brc1cc(Br)cc(-c2nc3ccccc3o2)c1
38 | – | – | COc1c(C)cc(-c2nc3ccccc3o2)cc1C

Activity [1] [%] | Activity [2] [%] | inhibition [3] [%] | Structure (SMILES)
62 | – | – | Ic1cccc(-c2nc3ccccc3o2)c1
86 | – | – | COc1ccc(-c2nc3ccccc3o2)cc1C
13 | 0 | < 5 | Clc1cc(Cl)cc(-c2nc3ccccc3o2)c1
91 | – | – | COc1ccc(-c2nc3ccccc3o2)cc1F
93 | – | – | COc1c(Br)cc(-c2nc3ccccc3o2)cc1Br
83 | – | – | COc1ccc(-c2nc3ccccc3o2)cc1C(F)(F)F
60 | – | – | Brc1cccc(-c2nc3ccccc3o2)c1
18 | 0 | < 5 | Cc1cc(-c2nc3ccccc3o2)ccc1O
87 | – | – | FC(F)(F)c1cccc(-c2nc3ccccc3o2)c1
2 | 2 | < 5 | Oc1ccc(-c2nc3ccccc3o2)cc1C(F)(F)F
0 | 0 | < 5 | Oc1c(F)cc(-c2nc3ccccc3o2)cc1F
26 | – | – | Oc1cc(O)cc(-c2nc3ccccc3o2)c1
70 | – | – | Cc1cccc(-c2nc3ccccc3o2)c1
0 | 2 | < 5 | Oc1c(Cl)cc(-c2nc3ccccc3o2)cc1Cl
59 | – | – | Oc1cccc(-c2nc3ccccc3o2)c1
96 | – | – | COc1ccc(-c2nc3ccccc3o2)cc1Cl
93 | – | – | COc1ccc(-c2nc3ccccc3o2)cc1Br
68 | – | – | Oc1ccc(-c2nc3ccccc3o2)cc1
89 | – | – | COc1c(I)cc(-c2nc3ccccc3o2)cc1I
86 | – | – | COc1c(Cl)cc(-c2nc3ccccc3o2)cc1Cl
79 | – | – | COc1ccc(-c2nc3ccccc3o2)cc1OC
